Assay results: publication PMC7088158 (International Journal of Peptide Research and Therapeutics, 2006)

Key:
α-chymotrypsin = α-chymotrypsin (Bos taurus, UniProt P00766, DEL14-15/DEL147-148); conditions: pH 7.5
[1] = biological target: T1, Human erythrocyte calpain I (Homo sapiens, UniProt P07384); format: biochemical; conditions: pH 7.5
T1 sequence (P07384 1-714): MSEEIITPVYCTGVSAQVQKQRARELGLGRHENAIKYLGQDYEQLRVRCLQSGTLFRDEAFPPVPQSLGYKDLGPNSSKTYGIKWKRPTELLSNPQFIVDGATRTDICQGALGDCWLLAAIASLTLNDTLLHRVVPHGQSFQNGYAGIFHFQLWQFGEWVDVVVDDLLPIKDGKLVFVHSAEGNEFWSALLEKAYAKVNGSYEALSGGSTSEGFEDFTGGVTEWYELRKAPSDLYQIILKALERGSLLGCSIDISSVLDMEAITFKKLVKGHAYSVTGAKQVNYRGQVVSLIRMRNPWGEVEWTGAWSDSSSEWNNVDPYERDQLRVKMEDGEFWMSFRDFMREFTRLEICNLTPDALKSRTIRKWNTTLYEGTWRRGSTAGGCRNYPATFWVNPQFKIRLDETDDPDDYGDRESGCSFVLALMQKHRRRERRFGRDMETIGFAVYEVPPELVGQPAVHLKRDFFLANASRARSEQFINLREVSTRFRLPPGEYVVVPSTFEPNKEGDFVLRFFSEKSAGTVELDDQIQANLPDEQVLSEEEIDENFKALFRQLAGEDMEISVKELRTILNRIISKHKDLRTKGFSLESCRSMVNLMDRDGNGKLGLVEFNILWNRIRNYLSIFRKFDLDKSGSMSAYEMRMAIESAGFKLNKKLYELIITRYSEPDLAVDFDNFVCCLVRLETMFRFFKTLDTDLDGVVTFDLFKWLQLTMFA
T1 sequence (P04632 1-268 partner): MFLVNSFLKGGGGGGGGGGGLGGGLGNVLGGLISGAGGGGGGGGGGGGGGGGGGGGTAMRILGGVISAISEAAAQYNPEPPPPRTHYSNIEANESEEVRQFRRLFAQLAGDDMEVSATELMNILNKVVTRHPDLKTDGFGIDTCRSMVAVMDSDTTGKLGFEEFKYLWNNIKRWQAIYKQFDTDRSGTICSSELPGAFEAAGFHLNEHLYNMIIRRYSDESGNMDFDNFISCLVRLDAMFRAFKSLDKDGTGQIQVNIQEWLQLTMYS

[2] = Aqueous solubility of the substrates; format: physicochemical; conditions: standard form (CFO-1 N-terminus, Lys(BHQ-2)-amide C-terminus)
primary cortical neurons = experiment: Live cell imaging of probe entry and fluorescence in primary cortical neurons; format: cell-based, rat; conditions: washed
Summary of the method: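 Cortical neurons from E18 rat cortices, papain-dissociated (2 mg/mL, 30 min, 37 °C), plated at 1 × 10^5 cells/well on poly-D-lysine-coated chambered cover glasses in Neurobasal/B27 medium and used at 5 DIV. Confocal live imaging used a 20× air objective at 37 °C, with 543 nm excitation and emission collected at 560–615 nm. Frames were taken every 1–2 min.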

trypsin = conditions: pH 7.5
[3] = tested on: primary hippocampal neurons; experiment: Live cell imaging of probe entry and fluorescence in primary hippocampal neurons; format: cell-based, rat; conditions: cA 1 μM preloaded 30 min in Ca2+-free buffer, ionomycin 5 μM then CaCl2 0.2 mM
Summary of the method: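 Hippocampal neurons from E18 rat hippocampi, papain-dissociated (2 mg/mL, 30 min, 37 °C), plated at 1 × 10^5 cells/well on poly-D-lysine cover glasses and used at 9–12 DIV. Medium was Neurobasal/B27 with 1% FBS and glutamate, half-replaced on days 4 and 7. Confocal imaging at 37 °C, 20× air objective, 543 nm excitation, 560–615 nm emission, frames every 1–2 min.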

Substance: PLLAERP [cXg]
- Stability to chymotrypsin, in words (α-chymotrypsin): significantly improved

Substance: PLGAERP [cXa]
- Effectiveness as calpain substrate, in words [1]: rather similar as a calpain substrate to its parent
- Stability to chymotrypsin, in words (α-chymotrypsin): affected remarkably little

Substance: EVYGM*M* [cG]
- Solubility, in words [2]: very poorly soluble

Substance: PLVAERP [cXc]
- Effectiveness as calpain substrate, in words [1]: dramatically reduced the effectiveness of calpain processing

Substance: PLLAERP [cXe]
- Effectiveness as calpain substrate, in words [1]: improved calpain substrate
- Intracellular fluorescence following ionomycin (primary cortical neurons; cXe 2 μM 40 min, ionomycin 5 μM): increased intracellular fluorescence
- Entry into cells without transporter sequence (primary cortical neurons; cXe 2 μM preloaded 40 min, confocal imaging 37 °C): proved to enter cells without a transporter sequence
- Stability to chymotrypsin, in words (α-chymotrypsin): very much more stable to chymotrypsin

Substance: PLLAERP [cXf]
- Stability to chymotrypsin, in words (α-chymotrypsin): little improvement

Substance: PLFAER [cW]
- Effectiveness as calpain substrate, in words [1]: far superior calpain substrate compared to cA
- Stability to trypsin, in words (trypsin): poor stability

Substance: PLLAERP [cXb]
- Effectiveness as calpain substrate, in words [1]: at least as an effective calpain substrate as its parent
- Stability to chymotrypsin, in words (α-chymotrypsin): considerably improved chymotryptic stability

Substance: GSGTSS [cA]
- Effectiveness as calpain substrate, in words [1]: proceeded only partially
- Intracellular fluorescence on activation of calpain pathways by ionomycin [3]: fluorescence was observed

Substance: VVQAGI [cM]
- Solubility, in words [2]: very poorly soluble

Substance: VVTAEA [cJ]
- Solubility, in words [2]: very poorly soluble
